How the values were obtained:
[1] = target: T1, Adenosine receptor A1 (Homo sapiens) (UniProt P30542); experiment: Percent change in cAMP content of CHO (Chinese hamster ovary) cells expressing human Adenosine A1 receptor at 1 uM; format: functional, cell-based
T1 sequence (whole entry): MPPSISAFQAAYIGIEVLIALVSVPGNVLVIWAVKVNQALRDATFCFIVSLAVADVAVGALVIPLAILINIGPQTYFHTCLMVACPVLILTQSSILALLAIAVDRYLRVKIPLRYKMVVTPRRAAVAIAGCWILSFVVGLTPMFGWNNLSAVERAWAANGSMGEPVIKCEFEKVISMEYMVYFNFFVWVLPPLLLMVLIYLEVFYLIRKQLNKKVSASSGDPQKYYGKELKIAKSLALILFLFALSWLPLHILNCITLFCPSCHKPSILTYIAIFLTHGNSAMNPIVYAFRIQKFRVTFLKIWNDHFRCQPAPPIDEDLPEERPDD
In short: (§1)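 CHO cells stably expressing human A1 receptor (~8000 fmol/mg protein) were grown in Ham's F-12 with 10% FBS and G-418 for 48 h to confluence. HCl (50 mM final) stopped the reaction, and cAMP was measured by radioimmunoassay. Values are % change versus no-compound control, mean ± SEM of six experiments.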

[2] = target: T1, Adenosine receptor A1 (Homo sapiens); experiment: Percent change in cAMP content of CHO (Chinese hamster ovary) cells expressing human Adenosine A1 receptor at 0.1 uM; format: functional, cell-based; in short: as §1
[3] = target: T1, Adenosine receptor A1 (Homo sapiens); experiment: Percent change in cAMP content of CHO (Chinese hamster ovary) cells expressing human Adenosine A1 receptor at 0.01 uM; format: functional, cell-based; in short: as §1
[4] = target: T1, Adenosine receptor A1 (Homo sapiens); experiment: Percent change in cAMP content of CHO (Chinese hamster ovary) cells expressing human Adenosine A1 receptor at 10 uM; format: functional, cell-based; in short: as §1
[5] = target: Adenosine receptor A2a (Homo sapiens) (UniProt P29274); experiment: Ability to displace the binding of [3H]-ZM 241385, to the ligand binding site of CHO:hA2A (human Adenosine A2A receptor) at concentration of 10 uM
In short: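 CHO:hA2A membranes (100 µg protein, ADA-treated) were incubated with 2 nM [3H]ZM 241385 in Tris-HCl with MgCl2, pH 7.4, for 60 min at 4 °C, with compound from DMSO (1% final). Nonspecific binding was taken with 1 µM ZM241385. After filtration, results are % displacement by 10 µM compound, ±STD, n = 3.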

[6] = target: T2, Adenosine receptor A3 (Homo sapiens) (UniProt P0DMS8); experiment: Ability to displace the binding of [3H]-MRE 3008-F20 to the ligand binding site of CHO:hA3 (human Adenosine receptor) at concentration of 10 uM
T2 sequence (whole entry): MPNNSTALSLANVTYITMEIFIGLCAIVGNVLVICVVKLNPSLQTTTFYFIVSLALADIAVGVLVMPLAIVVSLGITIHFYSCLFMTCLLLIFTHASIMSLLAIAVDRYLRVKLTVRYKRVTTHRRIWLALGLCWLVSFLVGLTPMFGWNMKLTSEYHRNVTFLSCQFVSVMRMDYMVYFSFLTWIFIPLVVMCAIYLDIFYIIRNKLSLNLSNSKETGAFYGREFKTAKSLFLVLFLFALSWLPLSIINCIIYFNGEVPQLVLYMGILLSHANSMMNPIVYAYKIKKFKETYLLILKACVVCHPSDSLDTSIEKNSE
In short: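 Assays used 2 nM [3H]MRE 3008F20 on CHO:hA3 membranes (100 µg protein, ADA-treated) for 150 min at 4 °C, in Tris-HCl with MgCl2 and 1 mM EDTA, pH 7.4, with compound from DMSO (1% final). Bound ligand was separated by filtration. Results are % displacement by 10 µM compound, ±STD, n = 3.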

[7] = target: T1, Adenosine receptor A1 (Homo sapiens); experiment: Ability to displace the binding of [3H]DPCPX to the ligand binding site of CHO:hA1 (human Adenosine A1 receptor) at concentration of 10 uM
In short: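 Membranes came from hypotonic lysis of CHO:hA1 cells, a 100 000g pellet and ADA 2 U/mL treatment for 30 min at 37 °C. Membranes (100 µg protein) were incubated with 1 nM [3H]DPCPX in Tris-HCl pH 7.4 for 150 min at 25 °C, with compound added from DMSO (1% final). Nonspecific binding was taken with 1 µM DPCPX, and bound ligand was separated on GF/B filters.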

Sequence of Adenosine receptor A2a (Homo sapiens) (P29274 whole entry): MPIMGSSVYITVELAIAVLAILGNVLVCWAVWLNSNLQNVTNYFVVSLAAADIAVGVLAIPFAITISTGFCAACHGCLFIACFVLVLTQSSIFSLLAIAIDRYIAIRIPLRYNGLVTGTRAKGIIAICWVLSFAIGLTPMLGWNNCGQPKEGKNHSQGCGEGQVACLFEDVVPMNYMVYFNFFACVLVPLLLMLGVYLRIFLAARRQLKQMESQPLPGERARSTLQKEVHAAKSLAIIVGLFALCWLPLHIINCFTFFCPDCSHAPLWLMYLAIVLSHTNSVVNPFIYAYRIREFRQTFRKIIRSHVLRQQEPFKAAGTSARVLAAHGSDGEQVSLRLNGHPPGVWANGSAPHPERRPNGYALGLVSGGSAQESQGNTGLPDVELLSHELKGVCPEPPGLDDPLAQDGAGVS

| Change [1] [%] | Change [2] [%] | Change [3] [%] | Change [4] [%] | inhibition [5] [%] | inhibition [6] [%] | inhibition [7] [%] | Compound |
| --- | --- | --- | --- | --- | --- | --- | --- |
| -21 | -8 | -6 | -6 | – | – | – | Nc1sc2c(c1C(=O)c1ccc3ccccc3c1)CCN(Cc1ccc(Cl)cc1)C2 |
| -6 | 1 | -6 | -13 | – | – | – | Nc1sc2c(c1C(=O)c1ccc(I)c3ccccc13)CCN(Cc1ccccc1)C2 |
| -10 | -3 | -3 | -31 | -0 | -0 | 3 | Nc1sc2c(c1C(=O)c1ccc3ccccc3c1)CCN(Cc1ccccc1F)C2 |
| 1 | 9 | 17 | -37 | -0 | 19 | 13.5 | Nc1sc2ccccc2c1C(=O)c1cccc2ccccc12 |
| -18 | -0 | -0 | -24 | -0 | -0 | 4 | Cc1sc(N)c(C(=O)c2cc(C)c3cc(Cl)ccc3c2)c1C |
| -14 | -7 | -8 | -21 | – | – | – | Nc1sc2c(c1C(=O)c1cccc3ccccc13)CCC(Cc1ccccc1)C2 (configuration not stated) |
| -11 | 1 | -0 | -13 | – | – | – | Cc1cc(C(=O)c2c(N)sc3c2CCCC3)cc2ccc(Cl)cc12 |
| -10 | -17 | -4 | -19 | – | – | – | Cc1sc(N)c(C(=O)c2ccc3c(c2)Cc2ccccc2-3)c1C |
| -7 | -1 | 3 | -21 | – | – | – | Nc1sc2c(c1C(=O)c1ccc(Cl)c3ccccc13)CCN(Cc1ccccc1)C2 |
| -32 | -8 | -5 | -51 | – | – | – | Cc1sc(N)c(C(=O)c2ccc(C)c3ccccc23)c1C |
| 31 | 5 | -8 | 33 | – | – | – | Nc1sc2c(c1C(=O)c1ccc3ccccc3c1)CCC(c1ccccc1)C2 (configuration not stated) |
| -25 | -7 | -21 | 19 | – | – | – | Nc1sc2c(c1C(=O)c1cccc3ccccc13)CCN(Cc1ccccc1)C2 |
| 3 | 11 | -0 | -12 | – | – | – | COc1ccc(C(=O)c2c(N)sc3c2CCN(Cc2ccccc2)C3)c2ccccc12 |
| 41 | -12 | -8 | 56 | – | – | – | Nc1sc2c(c1C(=O)c1ccc3ccccc3c1)CCN(Cc1cccnc1)C2 |

The next lines start with the molecule.

| Compound | Change [1] [%] | Change [2] [%] | Change [3] [%] | Change [4] [%] | inhibition [5] [%] | inhibition [6] [%] | inhibition [7] [%] |
| --- | --- | --- | --- | --- | --- | --- | --- |
| Nc1sc2c(c1C(=O)c1ccc3ccccc3c1)CCN(Cc1cccc(Cl)c1)C2 | 7 | -12 | 9 | -3 | – | – | – |
| Cc1ccc(C(=O)c2c(N)sc3c2CCC3)c2ccccc12 | -17 | 4 | 9 | -48 | – | – | – |
| COc1ccc(CN2CCc3c(sc(N)c3C(=O)c3ccc4ccccc4c3)C2)c(OC)c1OC | -10 | -1 | -3 | 5 | – | – | – |
| Nc1sc2c(c1C(=O)c1ccc3ccccc3c1)CCN(Cc1ccccc1)C2 | -18 | -12 | -11 | -60 | -0 | 22 | 2.5 |
| Nc1sc2c(c1C(=O)c1ccc(Br)c3ccccc13)CCN(Cc1ccccc1)C2 | -12 | -5 | 18 | -42 | – | – | – |
| Cc1sc(N)c(C(=O)c2ccc3ccccc3c2)c1C | -8 | -4 | -1 | -28 | -0 | -0 | -0 |
| Nc1sc2c(c1C(=O)c1ccc3ccccc3c1)CCC(Cc1ccccc1)C2 (configuration not stated) | -9 | 10 | 7 | 28 | – | – | – |
| Cc1sc(N)c(C(=O)c2ccc(Br)c3ccccc23)c1C | -2 | -1 | -8 | -60 | – | – | – |
| Cc1cc(C(=O)c2c(N)sc3c2CCCC3)cc2ccccc12 | -8 | -9 | -7 | -20 | – | – | – |
| COc1ccc(C2SCc3c(sc(N)c3C(=O)c3cccc4ccccc34)S2)cc1 (configuration not stated) | 4 | 16 | 18 | 6 | – | – | – |
| Cc1cc(C(=O)c2c(N)sc3c2CCN(Cc2ccccc2)C3)cc2ccccc12 | -0 | 2 | -0 | -16 | – | – | – |
| Cc1ccc(C(=O)c2c(N)sc3c2CCCC3)c2ccccc12 | -21 | 13 | 17 | -45 | – | – | – |
| COc1ccc(C(=O)c2c(N)sc3c2CCC3)c2ccccc12 | -8 | -3 | -6 | -35 | -0 | 57 | 19 |
| Cc1sc(N)c(C(=O)c2ccc(Cl)c3ccccc23)c1C | -47 | -18 | 12 | -56 | – | – | – |
| COc1ccc(C(=O)c2c(N)sc(C)c2C)c2ccccc12 | -5 | 3 | 9 | -38 | – | – | – |
| COc1ccc(C(=O)c2c(N)sc3c2CCCC3)c2ccccc12 | -3 | 5 | 5 | -17 | – | – | – |
| Cc1ccc(C(=O)c2c(N)sc3c2CCN(Cc2ccccc2)C3)c2ccccc12 | -13 | -7 | -0 | -34 | – | – | – |
| Nc1sc2c(c1C(=O)c1ccc3ccccc3c1)CCN(Cc1ccc(F)cc1)C2 | -2 | -9 | -11 | -8 | – | – | – |
| Nc1sc2c(c1C(=O)c1ccc3ccccc3c1)CCN(Cc1ccc([N+](=O)[O-])cc1)C2 | 26 | 12 | 8 | 26 | – | – | – |
| Nc1sc2c(c1C(=O)c1ccc3c(c1)Cc1ccccc1-3)CCCC2 | 7 | 6 | 7 | 3 | – | – | – |
| Cc1cc(C(=O)c2c(N)sc3c2CCN(Cc2ccccc2)C3)cc2ccc(Cl)cc12 | -5 | 1 | -1 | -9 | – | – | – |
| Cc1cc(C(=O)c2c(N)sc3c2CCC3)cc2ccc(Cl)cc12 | -6 | -14 | 4 | -17 | – | – | – |
| Cc1sc(N)c(C(=O)c2cc(C)c3ccccc3c2)c1C | -9 | -3 | 4 | -22 | – | – | – |
| Nc1sc2c(c1C(=O)c1ccc3c(c1)Cc1ccccc1-3)CCC2 | -6 | -15 | -3 | -9 | – | – | – |
| Nc1sc2c(c1C(=O)c1ccc3ccccc3c1)CCN(Cc1ccccc1Cl)C2 | -10 | -20 | -10 | -17 | – | – | – |
| Cc1sc(N)c(C(=O)c2ccc(I)c3ccccc23)c1C | -19 | -3 | -5 | -63 | – | – | – |
| Nc1sc2c(c1C(=O)c1ccc3c(c1)Cc1ccccc1-3)CCN(Cc1ccccc1)C2 | 8 | -7 | 4 | -1 | – | – | – |

Source: ChEMBL document CHEMBL1145774, “Synthesis and biological effects of novel 2-amino-3-naphthoylthiophenes as allosteric enhancers of the A1 adenosine receptor” (J Med Chem, 2003)
